# In ChEMBL document CHEMBL3272018, “Synthesis of aziridinylallylaminophosphine oxides and sulfides as potential adjuvant cancer chemotherapeutic agents” (J Med Chem, 1976):
# Active and inactive are the calls of the source. The calls are words filed in the database; no cut-off is given here.
# Columns and labels:
# Rattus norvegicus [1] = assay: Toxicity in rat allografted with rat Walker 256 cells intramuscularly assessed as change in body weight at 6.25 mg/kg, qd administered for 5 days; type: organism-based; design: dose 6.25 mg/kg, route intramuscular; conditions: in vivo, im, 120 h
# In short: (§1)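 Walker 256 carcinoma solid-tumour system in rats (parent line, or the line resistant to cytoxan). Dosing was one injection per day for 5 days. Toxicity was taken as the average net body-weight change of the treated group minus the average net weight change of the untreated tumour-bearing controls, in grams.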
# Rattus norvegicus [2] = assay: Toxicity in rat allografted with rat Walker 256 cells intramuscularly assessed as change in body weight at 3.12 mg/kg, qd administered for 5 days; type: organism-based; design: dose 3.12 mg/kg, route intramuscular; conditions: in vivo, im, 120 h; in short: as §1
# Rattus norvegicus [3] = assay: Toxicity in rat allografted with rat Walker 256 cells intramuscularly assessed as change in body weight at 1.56 mg/kg, qd administered for 5 days; type: organism-based; design: dose 1.56 mg/kg, route intramuscular; conditions: in vivo, im, 120 h; in short: as §1
# Rattus norvegicus [4] = assay: Toxicity in rat allografted with rat Walker 256 cells intramuscularly assessed as change in body weight at 0.78 mg/kg, qd administered for 5 days; type: organism-based; design: dose 0.78 mg/kg, route intramuscular; conditions: in vivo, im, 120 h; in short: as §1
# Rattus norvegicus [5] = assay: Toxicity in rat allografted with rat Walker 256 cells intramuscularly assessed as change in body weight at 0.47 mg/kg, qd administered for 5 days; type: organism-based; design: dose 0.47 mg/kg, route intramuscular; conditions: in vivo, im, 120 h; in short: as §1
# Rattus norvegicus [6] = assay: Toxicity in rat allografted with rat Walker 256 cells intramuscularly assessed as change in body weight at 0.23 mg/kg, qd administered for 5 days; type: organism-based; design: dose 0.23 mg/kg, route intramuscular; conditions: in vivo, im, 120 h; in short: as §1
# Rattus norvegicus [7] = assay: Toxicity in rat allografted with rat Walker 256 cells intramuscularly assessed as mortality at 12 mg/kg administered as single dose; type: organism-based; design: dose 12 mg/kg, route intramuscular; conditions: in vivo, im
# In short: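 Walker 256 solid-tumour system in rats. A single dose level of 12.0 mg/kg was given as one injection. Toxic deaths were recorded, and tumour presence was checked when the animals were sacrificed.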
# W256 [8] = assay: Antitumor activity against rat Walker 256 cells intramuscularly allografted in rat assessed as tumor incidence at 12 mg/kg administered as single dose; type: functional, organism-based; design: dose 12 mg/kg
# In short: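 Walker 256 solid tumour in rats, given one injection at 12.0 mg/kg. Tumours and toxic deaths were recorded at sacrifice.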
# W256 [9] = assay: Antitumor activity against rat Walker 256 cells intramuscularly allografted in rat assessed as tumor growth inhibition at 6.25 mg/kg, qd administered for 5 days relative to control; type: functional; conditions: W256, im, 120 h, route intramuscular, read-out: TGI
# In short: (§2)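 Walker 256 carcinoma grown as a solid tumour in rats, with one injection daily for 5 days. Response is given as T/C %, the treated-group measure over the untreated-control tumour measure; a smaller value means more activity. Host toxicity is the mean net weight change of treated minus control animals, in grams.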
# W256 [10] = assay: Antitumor activity against rat Walker 256 cells intramuscularly allografted in rat assessed as tumor growth inhibition at 3.12 mg/kg, qd administered for 5 days relative to control; type: functional; conditions: W256, im, 120 h, route intramuscular, read-out: TGI; in short: as §2
# W256 [11] = assay: Antitumor activity against rat Walker 256 cells intramuscularly allografted in rat assessed as tumor growth inhibition at 1.56 mg/kg, qd administered for 5 days relative to control; type: functional; conditions: W256, im, 120 h, route intramuscular, read-out: TGI
# In short: (§3)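 Dosed once daily for 5 days. Response is tumor progression in treated (T) versus untreated control (C) animals, expressed as T/C percentage. Host weight change is reported as the average net weight change of the test group minus that of the controls, in grams.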
# W256 [12] = assay: Antitumor activity against rat Walker 256 cells intramuscularly allografted in rat assessed as survival rate at 6.25 mg/kg, qd administered for 5 days; type: functional, organism-based; design: dose 6.25 mg/kg
# In short: (§4)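 Rats bearing Walker 256 carcinoma as a solid tumor; lines 1-8 use a cytoxan-resistant Walker 256 subline. Dosed once daily for 5 days. Treated (T) and untreated control (C) groups are compared, and the response is given as T/C percentage, reflecting increase in survival time. Host weight change is the average weight change of the test group minus that of the controls, in grams.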
# W256 [13] = assay: Antitumor activity against rat Walker 256 cells intramuscularly allografted in rat assessed as survival rate at 3.12 mg/kg, qd administered for 5 days; type: functional, organism-based; design: dose 3.12 mg/kg; in short: as §4
# W256 [14] = assay: Antitumor activity against rat Walker 256 cells intramuscularly allografted in rat assessed as survival rate at 1.56 mg/kg, qd administered for 5 days; type: functional, organism-based; design: dose 1.56 mg/kg; in short: as §4
# W256 [15] = assay: Antitumor activity against rat Walker 256 cells intramuscularly allografted in rat assessed as survival rate at 0.78 mg/kg, qd administered for 5 days; type: functional, organism-based; design: dose 0.78 mg/kg; in short: as §4
# W256 [16] = assay: Antitumor activity against rat Walker 256 cells intramuscularly allografted in rat assessed as survival rate at 0.47 mg/kg, qd administered for 5 days; type: functional, organism-based; design: dose 0.47 mg/kg; in short: as §4
# W256 [17] = assay: Antitumor activity against rat Walker 256 cells intramuscularly allografted in rat assessed as survival rate at 0.23 mg/kg, qd administered for 5 days; type: functional, organism-based; design: dose 0.23 mg/kg; in short: as §4
# W256 [18] = assay: Antitumor activity against rat Walker 256 cells intramuscularly allografted in rat assessed as tumor growth inhibition at 0.78 mg/kg, qd administered for 5 days relative to control; type: functional; conditions: W256, im, 120 h, route intramuscular, read-out: TGI; in short: as §3
# W256 [19] = assay: Antitumor activity against rat Walker 256 cells intramuscularly allografted in rat assessed as tumor growth inhibition at 0.47 mg/kg, qd administered for 5 days relative to control; type: functional; conditions: W256, im, 120 h, route intramuscular, read-out: TGI; in short: as §3
# W256 [20] = assay: Antitumor activity against rat Walker 256 cells intramuscularly allografted in rat assessed as tumor growth inhibition at 0.23 mg/kg, qd administered for 5 days relative to control; type: functional; conditions: W256, im, 120 h, route intramuscular, read-out: TGI; in short: as §3
# [21] = Toxicity in rat allografted with rat Walker 256 cells intramuscularly; type: organism-based
# W256 [22] = assay: Antitumor activity against rat Walker 256 cells intramuscularly allografted in rat assessed as tumor growth inhibition; type: functional; conditions: W256, im; in short: as §3
# [23] = Therapeutic index, ratio of LD50 for rat allografted with rat Walker 256 cells to ED10 for antitumor activity against rat Walker 256 cells intramuscularly allografted in rat; type: cell-based; conditions: read-out: TI
# In short: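 Therapeutic index is LD50/ED10 in the Walker 256 solid tumour system. ED10 is the dose giving a 10% tumour weight reduction, with values extrapolated from dose-response data.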
smiles,measurement,setting,value
C=CCN(CC=C)P(=O)(N(CC=C)CC=C)N1CC1C (stereo not drawn),Activity,Rattus norvegicus [1],-28 g
same,Activity,Rattus norvegicus [2],-15 g
same,Activity,Rattus norvegicus [3],-22 g
same,Activity,Rattus norvegicus [4],-8 g
same,Activity,Rattus norvegicus [5],-15 g
same,Activity,Rattus norvegicus [6],-3 g
same,Activity,Rattus norvegicus [7],Non-toxic
same,Activity,W256 [8],Active
same,inhibition in vivo at 6.25 mg/kg,W256 [9],3%
same,inhibition in vivo at 3.12 mg/kg,W256 [10],1%
same,inhibition in vivo at 1.56 mg/kg,W256 [11],2%
same,Activity,W256 [12],Active
same,Activity,W256 [13],Active
same,Activity,W256 [14],Active
same,Activity,W256 [15],Active
same,Activity,W256 [16],Active
same,Activity,W256 [17],Active
same,inhibition in vivo at 0.78 mg/kg,W256 [18],4%
same,inhibition in vivo at 0.47 mg/kg,W256 [19],2%
same,inhibition in vivo at 0.23 mg/kg,W256 [20],33%
same,LD50,[21],75 mg/kg
same,ED10,W256 [22],0.62 mg/kg
same,selectivity ratio,[23],125
